Calls of active or inactive are those of the source. The calls are words filed in the database; no cut-off is given here.
Assays:
[1] = target: T1, Leukocyte surface antigen CD47 (Homo sapiens, UniProt Q08722); assay: Binding affinity to CD47 in biotinylated human MEC1 cell membranes by biolayer interferometry
In short: (§1)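 Biotinylated membrane preparations from MEC-1 cells were loaded onto SuperStreptavidin biosensors. Binding was measured by bilayer interferometry (Octet RED96) in PBS with 0.2% BSA and 1% DMSO at 30 °C. Affinities are given as apparent Kd estimates.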

[2] = tested on: MEC1; assay: Cytotoxicity against human MEC1 cells assessed as induction of cell death at 200 uM after 6 hrs by annexin V/propidium iodide staining based flow cytometric analysis relative to control; assay type: functional
[3] = tested on: A549; assay: Induction of cell death in human A549 cells at 100 uM in presence of ryanodine inhibitor dantrolene administered 1 hr post dantrolene treatment in serum-free medium by annexin V-APC/propidium iodide staining based flow cytometric analysis; assay type: functional
In short: (§2)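 Peptide was then added at 10 or 100 μM in serum-free medium for 6 h. Cell death was read by Ann-V/PI flow cytometry and trypan blue counting. A cell death index was obtained by normalizing to each peptide's control. Mean ± SD of two experiments.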

[4] = tested on: A549; assay: Induction of cell death in human A549 cells at 100 uM administered 30 mins post Q-VD-OPh treatment in serum-free medium by propidium iodide staining based flow cytometric analysis; assay type: functional
[5] = tested on: A549; assay: Cytotoxicity against human A549 cells assessed as induction of cell death after 6 hrs by annexin V-APC/propidium iodide staining based flow cytometric analysis; assay type: functional; conditions: A549, 6 h, read-out: LC50 (the source's name)
In short: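 A549 cells kept in Advanced RPMI 1640 with 10% fetal calf serum, 2 mM L-glutamine and penicillin–streptomycin. Peptides at the indicated concentrations in this complete medium for 6 h. Cells stained with Ann-V-APC (0.1 μg/mL) and PI (0.5 μg/mL), then read by flow cytometry. Values are means ± SD of two independent experiments.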

[6] = tested on: A549; assay: Disruption of membrane integrity in human A549 cells assessed as increase in adenylate kinase release at 200 uM by ToxiLight bioassay; assay type: functional, cell-based
[7] = tested on: A549; assay: Induction of cell death in human A549 cells at 100 uM in presence of PLCgamma1 inhibitor U73122 administered 1 hr post U73122 treatment in serum-free medium by annexin V-APC/propidium iodide staining based flow cytometric analysis; assay type: functional; in short: as §2
[8] = tested on: MEC1; assay: Induction of cell death in human MEC1 cells at 50 uM in presence of ryanodine inhibitor dantrolene administered 1 hr post dantrolene treatment in serum-free medium by annexin V-APC/propidium iodide staining based flow cytometric analysis; assay type: functional
In short: (§3)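 Peptide was then added at 5 or 50 μM in serum-free medium for 2 h. Cell death was read by Ann-V/PI flow cytometry and normalized to each peptide's control to give an index. Mean ± SD of at least two experiments.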

[9] = tested on: MEC1; assay: Induction of cell death in human MEC1 cells at 50 uM in presence of IP3R inhibitor 2-APB administered 1 hr post 2-APB treatment in serum-free medium by annexin V-APC/propidium iodide staining based flow cytometric analysis; assay type: functional; in short: as §3
[10] = tested on: A549; assay: Induction of cell death in human A549 cells at 100 uM in presence of extracellular calcium chelator BAPTA administered 30 mins post BAPTA treatment in serum-free medium by annexin V-APC/propidium iodide staining based flow cytometric analysis; assay type: functional
[11] = target: T1, Leukocyte surface antigen CD47; assay: Agonist activity at CD47 in human MEC1 cells assessed as activation of PLCgamma1-induced calcium-mediated caspase-independent cell death at 200 uM after 2 hrs by microscopic method; assay type: cell-based
In short: (§4)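 MEC-1 CLL cells kept in Advanced RPMI 1640 with 10% FCS, 2 mM L-glutamine and penicillin–streptomycin. Cells were treated with peptide in complete medium for 2 h, then examined by light microscopy at 20X for morphology and cell aggregation.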

[12] = tested on: MEC1; assay: Induction of cell death in human MEC1 cells at 50 uM in presence of ryanodine inhibitor dantrolene/PLCgamma1 inhibitor U73122/IP3R inhibitor 2-APB by annexin V-APC/propidium iodide staining based flow cytometric analysis; assay type: functional; in short: as §3
[13] = tested on: MEC1; assay: Induction of cell aggregation in human MEC1 at 200 uM after 2 hrs by microcopic method; assay type: functional, cell-based; in short: as §4
[14] = tested on: A549; assay: Induction of cell death in human A549 cells at 100 uM in presence of IP3R inhibitor 2-APB administered 1 hr post 2-APB treatment in serum-free medium by annexin V-APC/propidium iodide staining based flow cytometric analysis; assay type: functional; in short: as §2
[15] = tested on: MEC1; assay: Cytotoxicity against human MEC1 cells assessed as induction of cell death after 2 hrs by annexin V/propidium iodide staining based flow cytometric analysis; assay type: functional; conditions: MEC1, 2 h, read-out: LC50 (the source's name)
In short: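 MEC-1 CLL cells (TP53-dysfunctional) maintained in Advanced RPMI 1640 with 10% fetal calf serum, 2 mM L-glutamine and penicillin–streptomycin. Peptide treatment for 2 h in complete medium. Ann-V-APC (0.1 μg/mL) and PI (0.5 μg/mL) staining, read by flow cytometry. Cell death taken as the sum of AnnV+/PI- and AnnV+/PI+ events. Mean ± SD of at least three independent experiments.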

[16] = tested on: A549; assay: Induction of cell death in human A549 cells assessed as reduction in cell index at 200 uM measured every minute for first 2 hrs followed by every hour for 24 hrs by RTCA analysis; assay type: functional, cell-based
[17] = tested on: MEC1; assay: Induction of cell death in human MEC1 cells at 50 uM in presence of extracellular calcium chelator BAPTA administered 30 mins post BAPTA treatment in serum-free medium by Annexin V-APC/propidium iodide staining based flow cytometric analysis; assay type: functional
[18] = tested on: A549; assay: Induction of cell death in human A549 cells at 100 uM in presence of ryanodine inhibitor dantrolene/PLCgamma1 inhibitor U73122/IP3R inhibitor 2-APB by annexin V-APC/propidium iodide staining based flow cytometric analysis; assay type: functional; in short: as §2
[19] = tested on: MEC1; assay: Induction of cell death in human MEC1 cells at 50 uM in presence of PLCgamma1 inhibitor U73122 administered 1 hr post U73122 treatment in serum-free medium by annexin V-APC/propidium iodide staining based flow cytometric analysis; assay type: functional; in short: as §3
[20] = tested on: MEC1; assay: Induction of cell death in human MEC1 cells at 50 uM in presence of caspase inhibitor Q-VD-OPH administered 30 mins post Q-VD-OPH treatment in serum-free medium by Annexin V-APC/propidium iodide staining based flow cytometric analysis; assay type: functional
[21] = target: T1, Leukocyte surface antigen CD47; assay: Binding affinity to CD47 in biotinylated human MEC1 cell membranes at 300 uM by biolayer interferometry; in short: as §1
[22] = tested on: MEC1; assay: Cytotoxicity against human MEC1 cells assessed as induction of cell death at 300 uM after 6 hrs by annexin V/propidium iodide staining based flow cytometric analysis relative to control; assay type: functional

T1 sequence (Q08722 whole entry): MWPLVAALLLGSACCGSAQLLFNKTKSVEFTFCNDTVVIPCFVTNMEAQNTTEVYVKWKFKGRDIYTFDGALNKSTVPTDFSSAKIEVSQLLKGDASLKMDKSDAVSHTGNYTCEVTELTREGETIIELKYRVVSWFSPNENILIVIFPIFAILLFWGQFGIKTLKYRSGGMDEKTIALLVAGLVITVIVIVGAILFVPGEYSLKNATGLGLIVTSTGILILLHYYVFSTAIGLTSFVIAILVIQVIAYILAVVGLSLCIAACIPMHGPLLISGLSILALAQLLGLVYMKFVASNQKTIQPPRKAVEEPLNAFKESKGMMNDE

## CCCC[C@H](NC(=O)[C@@H](NC(=O)[C@@H](NC(=O)[C@H](Cc1ccc(O)cc1)NC(=O)[C@H](Cc1ccccc1)NC(=O)[C@H](CCCNC(=N)N)N(C)C(C)=O)C(C)C)C(C)C)C(=O)N[C@@H](Cc1c[nH]c2ccccc12)C(=O)N[C@@H](CCCCN)C(N)=O
[1]
  Kd: 20 µM
[2]
  Activity: 51%

## CSCC[C@H](NC(=O)[C@@H](NC(=O)[C@@H](NC(=O)[C@H](Cc1ccc(O)cc1)NC(=O)[C@H](Cc1ccccc1)NC(=O)[C@H](CCCNC(=N)N)NC(=O)[C@H](N)CCCCN)C(C)C)C(C)C)C(=O)N[C@@H](Cc1c[nH]c2ccccc12)C(=O)N(C)[C@@H](CCCCN)C(=O)N[C@H](CCCCN)C(=O)O
[1]
  Kd: 48 µM
[2]
  Activity: 20%

## CSCC[C@H](NC(=O)[C@@H](NC(=O)[C@@H](NC(=O)[C@H](Cc1ccc(O)cc1)NC(=O)[C@H](Cc1ccccc1)NC(=O)[C@H](CCCNC(=N)N)NC(=O)[C@H](N)CCCCN)C(C)C)C(C)C)C(=O)N[C@@H](Cc1c[nH]c2ccccc12)C(=O)N[C@@H](CCCCN)C(=O)N[C@H](CCCCN)C(=O)O
[3]
  Activity: inactive
[4]
  Activity: inactive
[5]
  CC50: 200 µM
[6]
  Activity: Active
[7]
  Activity: inactive
[8]
  Activity: inactive
[9]
  Activity: inactive
[10]
  Activity: inactive
[11]
  Activity: Active
[12]
  Activity: inactive
[13]
  Activity: inactive
[14]
  Activity: inactive
[15]
  CC50: 200 µM
[16]
  Activity: Active
[17]
  Activity: inactive
[18]
  Activity: inactive
[19]
  Activity: inactive
[2]
  Activity: 67%
[20]
  Activity: inactive

## CC(C)[C@H](NC(=O)[C@H](Cc1ccc(O)cc1)NC(=O)[C@H](Cc1ccccc1)NC(=O)[C@H](CCCNC(=N)N)N(C)C(=O)[C@H](N)CCCCN)C(=O)N[C@H](C(=O)N[C@@H](Cc1ccc(O)cc1)C(=O)N[C@@H](Cc1c[nH]c2ccccc12)C(=O)N[C@@H](CCCCN)C(=O)N[C@H](CCCCN)C(=O)O)C(C)C
[1]
  Kd: 13 µM
[2]
  Activity: 19%

## CSCC[C@H](NC(=O)[C@@H](NC(=O)[C@@H](NC(=O)[C@H](Cc1ccc(O)cc1)NC(=O)[C@H](Cc1ccccc1)NC(=O)[C@H](CCCNC(=N)N)N(C)C(=O)[C@H](N)CCCCN)C(C)C)C(C)C)C(=O)N[C@@H](Cc1c[nH]c2ccccc12)C(=O)N(C)[C@@H](CCCCN)C(=O)N[C@H](CCCCN)C(=O)O
[1]
  Kd: 38 µM
[2]
  Activity: 19%

## CSCC[C@H](NC(=O)[C@@H](NC(=O)[C@@H](NC(=O)[C@H](Cc1ccc(O)cc1)NC(=O)[C@H](Cc1ccccc1)NC(=O)[C@H](CCCNC(=N)N)N(C)C(=O)[C@H](N)CCCCN)C(C)C)C(C)C)C(=O)N[C@@H](Cc1c[nH]c2ccccc12)C(=O)N[C@@H](CCCCN)C(=O)N[C@H](CCCCN)C(=O)O
[1]
  Kd: 21 µM
[2]
  Activity: 54%

## H-KWVKYRVMFK-OH
[21]
  Activity: inactive
[1]
  Activity: inactive
[2]
  Activity: inactive
[22]
  Activity: inactive

— ChEMBL document CHEMBL4414552, “Homotrimerization Approach in the Design of Thrombospondin-1 Mimetic Peptides with Improved Potency in Triggering Regulated Cell Death of Cancer Cells” (J Med Chem, 2019)
